# Screens as filed in PubChem BioAssay.
# Only some compounds are listed: those with a hit (about 2% of all), similar ones and a draw of the others.
# PfM18AAP inh-1 – PfM18AAP inhibitors, malaria aminopeptidase, primary screen, biochemical, QFRET, recombinant enzyme. M18 aspartyl aminopeptidase (Plasmodium falciparum 3D7). H-Glu-NHMec fluorogenic cleavage. inhibition, % at 7.35 µM. actives 1.2% (n = 290,000);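 active means inhibition above the campaign mean inhibition over all tested compounds plus 3 SD, cut at about 28% in these data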
# TbHK1 inh – Trypanosoma brucei hexokinase 1 inhibitors, primary screen, biochemical, G6PDH-coupled NADH absorbance, MLSCN library. hexokinase 1 [Trypanosoma brucei]. recombinant TbHK1, G6PDH-coupled NADH A340. inhibition, % at 10 µM. actives 0.11% (n = 220,000);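 active means inhibition of 50% or more in the single-dose primary screen; inactive means inhibition below 50%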
# RBBP9 inh – human RBBP9 inhibitors, primary screen, biochemical, fluorescence polarization, FP-Rh probe, HTS | recombinant RBBP9 | inhibition, % at 7.94 µM | AID 1515, 2009 | actives 0.2% (n = 220,000);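 active means inhibition above the campaign mean of all tested compounds plus 3 SD, cut at about 14% in these data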
# Target sequence (O75884 whole entry, looked up): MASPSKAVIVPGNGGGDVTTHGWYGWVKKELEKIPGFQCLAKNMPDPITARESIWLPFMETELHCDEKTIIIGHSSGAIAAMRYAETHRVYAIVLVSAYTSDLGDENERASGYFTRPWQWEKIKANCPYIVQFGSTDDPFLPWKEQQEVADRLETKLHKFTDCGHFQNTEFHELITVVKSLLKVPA
#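 Measured by – fluorescence polarization · Test system – RBBP9 protein · Input – 2.5 µM RBBP9 dispensing solution, before mixing · Measure – percent inhibition from mP, scaled between DMSO and no-protein wells · Benchmarks – DMSO-treated enzyme wells and wells lacking RBBP9 · Times – preincubation 30 min plus labeling 45 min at 25 °C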
# L929 necroptosis – inhibitors of zVAD-triggered necroptosis, primary screen, L929 cells; actives 0.38% (n = 220,000); AID 1377, 2008; L929 zVAD necroptosis rescue, ATP luminescence, 24 h; with zVAD 60 µM; viability rescue, % at 10 µM;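 active means activation, scaled between plate controls, above about 75%, limit read from the data; inactive means activation under that limit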
# Lipid droplet – inhibitors of hepatocyte lipid droplet formation, primary screen, imaging, high-throughput imaging, BODIPY stain; inhibition, % at 6.5 µM; actives 0.4% (n = 240,000); AID 1656, 2009; AML12 mouse hepatocytes, oleate lipid droplets;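 active means lipid droplet intensity inhibited by at least 50%, with more than 500 cells counted; inconclusive means wells with under 300 cells, treated as cytotoxic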
#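 material = mouse AML12 hepatocyte cell line, fixed after treatment | also added = 100 µM oleic acid challenge | doses = compound at 6.5 µM only | schedule = overnight exposure | technique = Image-based BODIPY and DAPI two-channel analysis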
# TNF death inh – inhibitors of TNF-alpha triggered necroptosis, primary screen, cell-based, Jurkat FADD-/-, single concentration; Jurkat FADD-/- TNF necroptosis rescue, ATP luminescence, 24 h; 0 = TNF only, 100 = no-TNF cells; activation (protection from cell death), % at 10 µM; actives 0.068% (n = 220,000); AID 463075, 2010;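 active means activation, meaning protection from cell death, of at least 50% relative to plate controls; inactive means activation below 50%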;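 further: necroptosis triggered by 40 ng/mL TNF-alpha added together with compound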
# PfM18AAP inh-2 – PfM18AAP inhibitors, malaria aminopeptidase, confirmation, biochemical, QFRET, recombinant enzyme, triplicate; shares compounds with PfM18AAP inh-1; inhibition, % at 7.35 µM; actives 28% (n = 2,400); AID 2170, 2009; H-Glu-NHMec fluorogenic cleavage;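 active means mean inhibition over replicate wells above the hit cutoff set for the earlier primary screen, cut at about 29% in these data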
# CTSL1 counter – cathepsin L1 inhibitors, retest, confirmation, counter-screen for PFM18AAP inhibitor project, biochemical, QFRET, triplicate; 2,400 tested, under 10 active; purified cathepsin L1, Z-Leu-Arg-MCA fluorescence; shares compounds with PfM18AAP inh-1; AID 2178, 2009; inhibition, % at 5.96 µM;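 active means average inhibition across replicates above the hit cutoff set in the earlier primary screen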
# Target sequence (P07711 whole entry, looked up): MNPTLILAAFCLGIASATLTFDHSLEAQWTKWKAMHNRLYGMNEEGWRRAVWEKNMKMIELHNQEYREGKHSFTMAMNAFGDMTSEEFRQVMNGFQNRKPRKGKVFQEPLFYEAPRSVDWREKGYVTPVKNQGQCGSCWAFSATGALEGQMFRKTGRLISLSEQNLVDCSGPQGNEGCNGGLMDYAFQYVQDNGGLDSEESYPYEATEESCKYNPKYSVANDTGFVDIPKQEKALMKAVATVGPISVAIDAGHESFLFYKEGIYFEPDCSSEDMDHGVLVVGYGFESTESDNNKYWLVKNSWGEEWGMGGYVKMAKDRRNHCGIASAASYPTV
# Hits are given with their value; 0 = inactive; ? = inconclusive; - = no result shown.
SMILES,PfM18AAP inh-1,TbHK1 inh,RBBP9 inh,L929 necroptosis,Lipid droplet,TNF death inh,PfM18AAP inh-2,CTSL1 counter
CCOC(=O)c1sc(NC(=O)c2ccc(S(=O)(=O)N(C)C)cc2)nc1C,0,0,0,0,0,0,-,-
CNC(=S)NNC(=O)c1ccc2c(c1)OCO2,34.8,0,0,0,0,0,0,0
NS(=O)(=O)c1ccc(-c2ccc(/C=C3\NC(=S)NC3=O)o2)cc1,37.4,-,-,-,0,-,0,0
COc1ccc(/C=N/Nc2ncnc(Cl)c2N)cc1OC,35,0,0,0,0,0,0,0
Cc1c(C)n(CCc2ccccc2)c2ncnc(NCCCO)c12,0,-,-,-,0,-,-,-
CC(C)c1nnc(NC(=O)CSc2ncn[nH]2)s1,42.3,0,0,0,-,0,51.7,0
Oc1ccc(N2CCN(Cc3nc4ccccc4[nH]3)CC2)cc1,42,-,-,-,0,-,0,0
Oc1ccc(/C=N/Nc2nccnc2Cl)c(O)c1,35,0,0,0,0,0,0,0
COc1ccccc1-n1c(CNC(=O)c2cccc([N+](=O)[O-])c2C)n[nH]c1=S,0,0,0,0,0,0,-,-
CC(=O)c1ccc(N2CCN(Cc3nc4ccccc4[nH]3)CC2)cc1,0,-,-,-,0,-,-,-
Cc1c(C)n(CCc2ccccc2)c2ncnc(NN)c12,44,-,-,-,0,-,0,0
Cc1ccc(-c2ccc(OC(=O)c3ccc(=O)[nH]c3)c(C)c2)cc1,0,-,-,-,0,-,-,-
COCCCNC(=S)NNC(=O)c1ccccc1Br,0,0,0,0,0,0,-,-
C=CCNC(=O)c1sc(=S)n(-c2ccc(C(=O)OCC)cc2)c1N,42,0,0,0,0,0,0,0
O=C(NCc1ccccn1)c1n[nH]c2ccccc12,37,0,0,0,-,0,0,0
CSCC[C@H](NS(=O)(=O)c1ccc(C(C)=O)cc1)c1nnc2ccccn12,0,-,-,-,0,-,-,-
O=C(O)Cn1c2ccccc2c2n[nH]c(=S)nc21,47,-,-,-,0,-,31,0
CN1CCC(N(C)S(=O)(=O)c2ccc(NC(=O)COc3ccc(F)cc3Cl)cc2)CC1,0,-,-,-,0,-,-,-
Oc1ccc(N2CCN(c3ccnc4cc(Cl)ccc34)CC2)cc1,38,-,-,-,0,-,0,0
CSc1cccc(N/C(=N/S(=O)(=O)c2ccccc2)NN)c1,38,-,-,-,0,-,0,0
O=C(CN1CCN(c2ccc(O)cc2)CC1)Nc1cc(S(=O)(=O)N2CCCCC2)ccc1Cl,0,0,0,0,0,0,-,-
CCOC(=O)CC1C(=O)NCCN1S(=O)(=O)c1ccc(F)cc1 (stereo unspecified),0,0,0,0,0,0,-,-
COc1ccc(/C=N/Nc2nccnc2Cl)cc1,36,0,0,0,0,0,0,0
COCCCNC(=S)NNC(=O)c1cc(Cl)c(O)c(Cl)c1,47,0,0,0,0,0,0,0
CCOC(=O)Cc1nnc(NC(=O)CSc2nnc3c(n2)[nH]c2ccccc23)s1,0,0,0,0,0,0,-,-
SMILES,PfM18AAP inh-1,TbHK1 inh,RBBP9 inh,L929 necroptosis,Lipid droplet,TNF death inh,PfM18AAP inh-2,CTSL1 counter
Cc1nnsc1C(=O)NNc1ccc(C(C)C)cc1,0,0,0,0,0,0,-,-
CCOC(=O)C1(CC2CCCCO2)CCN(Cc2nc(C(C)C)cs2)CC1 (stereo unspecified),0,0,0,0,0,0,-,-
CCOc1ccc(C(c2c(C)[nH][nH]c2=O)c2c(C)[nH][nH]c2=O)cc1OC,0,0,0,0,-,0,-,-
CC(=O)Nc1cccc(C(=O)OC(C(=O)c2ccc(C)cc2)c2ccccc2)c1 (stereo unspecified),0,0,0,0,-,0,-,-
CCOC(=O)c1c(C2COc3ccccc3O2)csc1NC(=O)c1ccccc1 (stereo unspecified),0,0,0,0,0,0,-,-
CC(=O)Nc1ccccc1-c1nc2ccc(C(=O)N3CCN(c4ccccc4)CC3)cc2[nH]c1=O,0,0,0,0,0,0,-,-
CCC(=O)Nc1ccc(/C(C)=N/NC(=O)c2c(-c3ccccc3Cl)noc2C)cc1,0,0,0,0,0,0,-,-
O=C(NCc1ccc2c(c1)OCO2)c1ccc(S(=O)(=O)N2CCOCC2)cc1,0,0,0,0,0,0,-,-
COc1ccc(NC(=O)c2c(NC(=O)CCC(=O)O)sc3c2CCCCC3)cc1,44,0,0,0,0,0,0,0
O=[N+]([O-])c1ccccc1/C=C/C=N/n1c(-c2ccco2)n[nH]c1=S,32,0,0,0,0,0,0,0
COc1cccc2c(SCC(=O)N/N=C/c3ccccc3)cc(C)nc12,0,0,0,0,0,0,-,-
CCC(C)c1ccc(O)c(N)c1 (stereo unspecified),64,0,0,0,-,0,69,0
Cc1ccc(Nc2nc(-c3ccc(F)cc3)cs2)nc1,0,-,-,-,-,-,-,-
O=S(=O)(c1ccc(NC(=S)N/N=C/c2ccc(O)c(O)c2)cc1)N1CCOCC1,57,0,0,0,0,0,34,0
O=C(CSc1ncn[nH]1)Nc1ccccc1C(=O)O,44.1,0,0,0,-,0,0,0
FC(F)Oc1ccc(NC(=S)Nn2cnnc2)cc1,80.3,0,0,0,0,0,65.6,0
CCOc1ccc2nc(SCC(=O)Nc3cc4c(cc3C(C)=O)OCO4)[nH]c2c1,0,0,0,0,-,0,-,-
CN1/C(=C\C(=O)c2ccco2)C(C)(C)c2ccccc21,0,0,0,0,-,0,-,-
Nc1c(-c2ccccc2)cnc2ncnn12,0,0,0,0,-,0,-,-
O=C(CCc1ccc(O)c(O)c1)NNC(=S)Nc1ccc(Br)cc1Cl,53.6,0,0,0,0,0,0,0
Nn1cnnc1N/N=C/c1ccc(F)cc1,41.9,-,-,-,0,-,0,0
COCCCN1C(=O)/C(=C\c2ccc3c(c2)OCO3)C(C(=O)OC)=C1C,52,0,0,0,0,0,0,0
O=C1c2ccccc2C(=O)N1c1ncn[nH]1,44.2,0,0,0,0,0,0,0
OC(CNCc1ccc(Cl)cc1)C(F)(F)F (stereo unspecified),0,0,0,0,0,0,-,-
